In brackets after ≈: the same amount, converted by molar mass.
How the values were obtained:
Type in all cases: functional
[1] = system: Escherichia coli; experiment: Antimicrobial activity against Escherichia coli XL1-Blue harboring pLBII-VIM-2 plasmid expressing VIM-2 beta-lactamase by broth microdilution method
In short: (§1)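 Isogenic E. coli XL-1 strains carried pLBII-VIM-2 encoding wild-type or mutant VIM-2, or the empty pBC-SK vector. β-Lactam MICs were determined by CLSI broth microdilution in cation-adjusted Mueller-Hinton broth.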

[2] = system: Escherichia coli; experiment: Antimicrobial activity against Escherichia coli XL1-Blue harboring pLBII-VIM-2 plasmid expressing VIM-2 W87A mutant beta-lactamase by broth microdilution method; in short: as §1
[3] = system: Escherichia coli; experiment: Antimicrobial activity against Escherichia coli XL1-Blue harboring pBC-SK plasmid by broth microdilution method; in short: as §1
[4] = system: Escherichia coli; experiment: Antimicrobial activity against Escherichia coli XL1-Blue harboring pLBII-VIM-2 plasmid expressing VIM-2 W87F mutant beta-lactamase by broth microdilution method; in short: as §1
[5] = system: Escherichia coli; experiment: Antimicrobial activity against Escherichia coli XL1-Blue harboring pLBII-VIM-2 plasmid expressing VIM-2 A64W mutant beta-lactamase by broth microdilution method; in short: as §1
[6] = system: Escherichia coli; experiment: Antimicrobial activity against Escherichia coli XL1-Blue VIM-2 F61G mutant beta-lactamase by broth microdilution method
[7] = system: Escherichia coli; experiment: Antimicrobial activity against Escherichia coli XL1-Blue VIM-2 F61H mutant beta-lactamase by broth microdilution method
[8] = system: Escherichia coli; experiment: Antimicrobial activity against Escherichia coli XL1-Blue VIM-2 W87P mutant beta-lactamase by broth microdilution method
[9] = system: Escherichia coli; experiment: Antimicrobial activity against Escherichia coli XL1-Blue VIM-2 F61P mutant beta-lactamase by broth microdilution method
[10] = system: Escherichia coli; experiment: Antimicrobial activity against Escherichia coli XL1-Blue VIM-2 F61A mutant beta-lactamase by broth microdilution method
[11] = system: Escherichia coli; experiment: Antimicrobial activity against Escherichia coli XL1-Blue VIM-2 F61R mutant beta-lactamase by broth microdilution method
[12] = system: Escherichia coli; experiment: Antimicrobial activity against Escherichia coli XL1-Blue VIM-2 W87R mutant beta-lactamase by broth microdilution method
[13] = system: Escherichia coli; experiment: Antimicrobial activity against Escherichia coli XL1-Blue VIM-2 W87G mutant beta-lactamase by broth microdilution method
[14] = system: Escherichia coli; experiment: Antimicrobial activity against Escherichia coli XL1-Blue VIM-2 W87T mutant beta-lactamase by broth microdilution method
[15] = system: Escherichia coli; experiment: Antimicrobial activity against Escherichia coli XL1-Blue VIM-2 F61S mutant beta-lactamase by broth microdilution method
[16] = system: Escherichia coli; experiment: Antimicrobial activity against Escherichia coli XL1-Blue VIM-2 W87N mutant beta-lactamase by broth microdilution method
[17] = system: Escherichia coli; experiment: Antimicrobial activity against Escherichia coli XL1-Blue VIM-2 W87Q mutant beta-lactamase by broth microdilution method
[18] = system: Escherichia coli; experiment: Antimicrobial activity against Escherichia coli XL1-Blue VIM-2 W87L mutant beta-lactamase by broth microdilution method
[19] = system: Escherichia coli; experiment: Antimicrobial activity against Escherichia coli XL1-Blue VIM-2 F61Y mutant beta-lactamase by broth microdilution method
[20] = system: Escherichia coli; experiment: Antimicrobial activity against Escherichia coli XL1-Blue VIM-2 F61K mutant beta-lactamase by broth microdilution method
[21] = system: Escherichia coli; experiment: Antimicrobial activity against Escherichia coli XL1-Blue VIM-2 W87I mutant beta-lactamase by broth microdilution method
[22] = system: Escherichia coli; experiment: Antimicrobial activity against Escherichia coli XL1-Blue VIM-2 W87V mutant beta-lactamase by broth microdilution method
[23] = system: Escherichia coli; experiment: Antimicrobial activity against Escherichia coli XL1-Blue VIM-2 F61L mutant beta-lactamase by broth microdilution method
[24] = system: Escherichia coli; experiment: Antimicrobial activity against Escherichia coli XL1-Blue VIM-2 W87K mutant beta-lactamase by broth microdilution method
[25] = system: Escherichia coli; experiment: Antimicrobial activity against Escherichia coli XL1-Blue VIM-2 W87M mutant beta-lactamase by broth microdilution method
[26] = system: Escherichia coli; experiment: Antimicrobial activity against Escherichia coli XL1-Blue VIM-2 F61I mutant beta-lactamase by broth microdilution method
[27] = system: Escherichia coli; experiment: Antimicrobial activity against Escherichia coli XL1-Blue VIM-2 F61N mutant beta-lactamase by broth microdilution method
[28] = system: Escherichia coli; experiment: Antimicrobial activity against Escherichia coli XL1-Blue VIM-2 W87S mutant beta-lactamase by broth microdilution method
[29] = system: Escherichia coli; experiment: Antimicrobial activity against Escherichia coli XL1-Blue VIM-2 W87A mutant beta-lactamase by broth microdilution method
[30] = system: Escherichia coli; experiment: Antimicrobial activity against Escherichia coli XL1-Blue VIM-2 W87Y mutant beta-lactamase by broth microdilution method
[31] = system: Escherichia coli; experiment: Antimicrobial activity against Escherichia coli XL1-Blue VIM-2 F61W mutant beta-lactamase by broth microdilution method
[32] = system: Escherichia coli; experiment: Antimicrobial activity against Escherichia coli XL1-Blue VIM-2 F61T mutant beta-lactamase by broth microdilution method
[33] = system: Escherichia coli; experiment: Antimicrobial activity against Escherichia coli XL1-Blue VIM-2 F61C mutant beta-lactamase by broth microdilution method
[34] = system: Escherichia coli; experiment: Antimicrobial activity against Escherichia coli XL1-Blue VIM-2 F61V mutant beta-lactamase by broth microdilution method
[35] = system: Escherichia coli; experiment: Antimicrobial activity against Escherichia coli XL1-Blue VIM-2 W87F mutant beta-lactamase by broth microdilution method

C[C@@H](O)[C@H]1C(=O)N2C(C(=O)O)=C(S[C@@H]3CN[C@H](C(=O)Nc4cccc(C(=O)O)c4)C3)[C@H](C)[C@H]12
MIC [1]: 0.5 µg/mL (≈ 1.05 µM)
MIC [2]: ≤ 0.03 µg/mL
MIC [3]: ≤ 0.03 µg/mL
MIC [4]: ≤ 0.03 µg/mL
MIC [5]: 0.5 µg/mL (≈ 1.05 µM)

CO/N=C(\C(=O)N[C@@H]1C(=O)N2C(C(=O)[O-])=C(C[N+]3(C)CCCC3)CS[C@H]12)c1csc(N)n1
MIC [1]: 0.5 µg/mL (≈ 1.04 µM)
MIC [2]: 0.12 µg/mL (≈ 0.25 µM)
MIC [5]: 0.5 µg/mL (≈ 1.04 µM)

CC1(C)S[C@@H]2[C@H](NC(=O)[C@H](N)c3ccccc3)C(=O)N2[C@H]1C(=O)O [AMPICILLIN]
MIC [6]: ≥ 32 µg/mL
MIC [7]: ≥ 32 µg/mL
MIC [8]: ≤ 4 µg/mL
MIC [9]: 8 µg/mL (≈ 22.9 µM)
MIC [10]: ≥ 32 µg/mL
MIC [11]: 8 µg/mL (≈ 22.9 µM)
MIC [12]: ≤ 4 µg/mL
MIC [13]: ≤ 4 µg/mL
MIC [14]: ≤ 4 µg/mL
MIC [15]: 8 µg/mL (≈ 22.9 µM)
MIC [16]: ≤ 4 µg/mL
MIC [17]: ≤ 4 µg/mL
MIC [1]: 64 µg/mL (≈ 183 µM)
MIC [18]: ≤ 4 µg/mL
MIC [19]: ≥ 32 µg/mL
MIC [20]: ≥ 32 µg/mL
MIC [21]: ≤ 4 µg/mL
MIC [4]: 8 µg/mL (≈ 22.9 µM)
MIC [5]: 64 µg/mL (≈ 183 µM)
MIC [22]: ≤ 4 µg/mL
MIC [23]: ≥ 32 µg/mL
MIC [24]: ≤ 4 µg/mL
MIC [25]: ≤ 4 µg/mL
MIC [26]: ≥ 32 µg/mL
MIC [27]: ≥ 32 µg/mL
MIC [28]: ≤ 4 µg/mL
MIC [29]: ≤ 4 µg/mL
MIC [30]: ≤ 4 µg/mL
MIC [31]: ≥ 32 µg/mL
MIC [32]: ≥ 32 µg/mL
MIC [33]: 8 µg/mL (≈ 22.9 µM)
MIC [34]: ≥ 32 µg/mL
MIC [35]: ≤ 4 µg/mL

C[C@H]1[C@H](NC(=O)/C(=N\OC(C)(C)C(=O)O)c2csc(N)n2)C(=O)N1S(=O)(=O)O [AZTREONAM]
MIC [1]: 0.12 µg/mL (≈ 0.276 µM)
MIC [2]: 0.12 µg/mL (≈ 0.276 µM)
MIC [5]: 0.12 µg/mL (≈ 0.276 µM)

CO/N=C(\C(=O)N[C@@H]1C(=O)N2C(C(=O)O)=C(COC(C)=O)CS[C@H]12)c1csc(N)n1 [CEFOTAXIME]
MIC [1]: > 32 µg/mL
MIC [2]: 0.12 µg/mL (≈ 0.263 µM)
MIC [3]: 0.12 µg/mL (≈ 0.263 µM)
MIC [4]: 0.12 µg/mL (≈ 0.263 µM)
MIC [5]: > 32 µg/mL

CO[C@@]1(NC(=O)Cc2cccs2)C(=O)N2C(C(=O)O)=C(COC(N)=O)CS[C@@H]21 [CEFOXITIN]
MIC [1]: 128 µg/mL (≈ 299 µM)
MIC [2]: 8 µg/mL (≈ 18.7 µM)
MIC [3]: 8 µg/mL (≈ 18.7 µM)
MIC [4]: 8 µg/mL (≈ 18.7 µM)
MIC [5]: 128 µg/mL (≈ 299 µM)

CC(C)(O/N=C(\C(=O)N[C@@H]1C(=O)N2C(C(=O)[O-])=C(C[n+]3ccccc3)CS[C@H]12)c1csc(N)n1)C(=O)O [CEFTAZIDIME]
MIC [1]: 2 µg/mL (≈ 3.66 µM)
MIC [2]: 0.12 µg/mL (≈ 0.22 µM)
MIC [3]: 0.12 µg/mL (≈ 0.22 µM)
MIC [4]: 0.12 µg/mL (≈ 0.22 µM)
MIC [5]: 2 µg/mL (≈ 3.66 µM)

CO/N=C(\C(=O)N[C@@H]1C(=O)N2C(C(=O)O)=C(CSc3nc(=O)c(O)nn3C)CS[C@H]12)c1csc(N)n1 [CEFTRIAXONE]
MIC [1]: 4 µg/mL (≈ 7.21 µM)
MIC [2]: 0.12 µg/mL (≈ 0.216 µM)
MIC [3]: 0.12 µg/mL (≈ 0.216 µM)
MIC [4]: 0.12 µg/mL (≈ 0.216 µM)
MIC [5]: 4 µg/mL (≈ 7.21 µM)

CO/N=C(\C(=O)N[C@@H]1C(=O)N2C(C(=O)O)=C(COC(N)=O)CS[C@H]12)c1ccco1 [CEFUROXIME]
MIC [1]: 256 µg/mL (≈ 603 µM)
MIC [2]: 8 µg/mL (≈ 18.9 µM)
MIC [3]: 8 µg/mL (≈ 18.9 µM)
MIC [4]: 8 µg/mL (≈ 18.9 µM)
MIC [5]: 256 µg/mL (≈ 603 µM)

CC(=O)OCC1=C(C(=O)O)N2C(=O)[C@@H](NC(=O)Cc3cccs3)[C@H]2SC1 [CEPHALOTHIN]
MIC [1]: 256 µg/mL (≈ 646 µM)
MIC [2]: 16 µg/mL (≈ 40.4 µM)
MIC [3]: 16 µg/mL (≈ 40.4 µM)
MIC [5]: 256 µg/mL (≈ 646 µM)

C[C@@H](O)[C@H]1C(=O)N2C(C(=O)O)=C(SCCNC=N)C[C@H]12 [IMIPENEM ANHYDROUS]
MIC [1]: 1 µg/mL (≈ 3.34 µM)
MIC [2]: 0.12 µg/mL (≈ 0.401 µM)
MIC [5]: 1 µg/mL (≈ 3.34 µM)

C[C@@H](O)[C@H]1C(=O)N2C(C(=O)O)=C(S[C@@H]3CN[C@H](C(=O)N(C)C)C3)[C@H](C)[C@H]12 [MEROPENEM]
MIC [1]: 0.5 µg/mL (≈ 1.3 µM)
MIC [2]: ≤ 0.03 µg/mL
MIC [3]: ≤ 0.03 µg/mL
MIC [4]: ≤ 0.03 µg/mL
MIC [5]: 0.5 µg/mL (≈ 1.3 µM)

CCN1CCN(C(=O)N[C@@H](C(=O)N[C@@H]2C(=O)N3[C@@H]2SC(C)(C)[C@@H]3C(=O)O)c2ccccc2)C(=O)C1=O [PIPERACILLIN]
MIC [1]: 8 µg/mL (≈ 15.5 µM)
MIC [2]: 0.5 µg/mL (≈ 0.966 µM)
MIC [3]: 0.5 µg/mL (≈ 0.966 µM)
MIC [4]: 0.5 µg/mL (≈ 0.966 µM)
MIC [5]: 8 µg/mL (≈ 15.5 µM)

— ChEMBL document CHEMBL1687761 (2010)
